Key:
Type in all cases: cell-based
[1] = tested on: amphotropic murine leukemia virus (AMLV) Env pseudotyped HIV-1 virus; conditions: result in words
HIV-2CDC310319 = assay: replication of fully infectious virus in primary human PBMCs, HIV-2 isolate; conditions: result in words
Outline: (§1)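 Primary human PBMCs infected with fully infectious isolates from HIV-1 subtypes A, B, C and D, plus one HIV-2 isolate, to measure inhibition of viral replication. Toxicity to the same PBMCs was assessed concomitantly with an MTS assay. IC50 is the half-maximal inhibitory concentration and TC50 the half-maximal toxic concentration. Antiviral index is calculated as TC50/IC50.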

[2] = tested on: primary human peripheral blood mononuclear cells (PBMCs); assay: toxicity to PBMCs using an MTS assay; conditions: run concomitantly with each isolate
Outline: as §1

[3] = tested on: HIV-1 94US_33931 N (subtype B); conditions: isolate 94US_33931 N
Outline: as §1

[4] = tested on: HIV-1 91US004 (subtype B); assay: replication of fully infectious virus in primary human PBMCs, isolate 91US004; conditions: isolate 91US004, subtype B
Outline: as §1

[5] = tested on: HIV-1 99UG_A07412M1 (subtype D); conditions: isolate 99UG_A07412M1, subtype D
Outline: as §1

[6] = tested on: HIV-1 92UG037 (subtype A); assay: replication of fully infectious virus in primary human PBMCs, isolate 92UG037; conditions: isolate 92UG037, subtype A
[7] = tested on: HIV-1 98US_MSC5016 (subtype C); conditions: isolate 98US_MSC5016, subtype C

Structure (SMILES)	inhibition of AMLV-pseudotyped HIV-1 (specificity) [1]	effect on the replication of an HIV-2 isolate (HIV-2CDC310319)	C50 (half-maximal toxic concentration) [2]	Antiviral index (TC50/IC50) [3]	Antiviral index (TC50/IC50) [4]	Antiviral index (TC50/IC50) [5]	Antiviral index (TC50/IC50) [6]	Antiviral index (TC50/IC50) [7]
COc1cnc(Cl)c2[nH]cc(C(=O)C(=O)N3CC4CN(C(=O)c5ccccc5)CC4C3)c12 (stereo not drawn) [SC07]	no inhibition							
COc1ncc(OC)c2c(C(=O)C(=O)N3CC4CN(C(=O)c5ccccc5)CC4C3)c[nH]c12 (stereo not drawn) [SC08]	no inhibition							
COc1cnc(-n2cnc(C)n2)c2[nH]cc(C(=O)C(=O)N3CC4CN(C(=O)C5=CCCCC5)CC4C3)c12 (stereo not drawn) [SC26]		no effect	>100 MM	> 166,666	>513	>204	>3.97	>25.6
